In ChEMBL document CHEMBL1131577, “Auxiliary agents for the peroral administration of peptide and protein drugs: synthesis and evaluation of novel pepstatin analogues” (J Med Chem, 1998):

Target: Pepsin A (Homo sapiens, UniProt P0DJD9)
Assay: Inhibitory activity against pepsin as oxidation of o-phenylenediamine by Horse radish peroxidase (Pepsin sensitive)
In short: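 Pepsin (1 mg, 40 units, per mL of 0.05 N HCl, freshly prepared) mixed with test compound serially diluted 1:2 in DMSO, then 37.5 µg horseradish peroxidase in 0.05 N HCl added; incubated 2 h at 37 °C, then diluted 1:2 in 0.05 N HCl. Residual peroxidase oxidation of o-phenylenediamine (phosphate buffer pH 6.5, H2O2) ran 10 min at room temperature, read at 492 nm. Pepstatin dilutions served as reference.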

Sequence of Pepsin A (P0DJD9 whole entry): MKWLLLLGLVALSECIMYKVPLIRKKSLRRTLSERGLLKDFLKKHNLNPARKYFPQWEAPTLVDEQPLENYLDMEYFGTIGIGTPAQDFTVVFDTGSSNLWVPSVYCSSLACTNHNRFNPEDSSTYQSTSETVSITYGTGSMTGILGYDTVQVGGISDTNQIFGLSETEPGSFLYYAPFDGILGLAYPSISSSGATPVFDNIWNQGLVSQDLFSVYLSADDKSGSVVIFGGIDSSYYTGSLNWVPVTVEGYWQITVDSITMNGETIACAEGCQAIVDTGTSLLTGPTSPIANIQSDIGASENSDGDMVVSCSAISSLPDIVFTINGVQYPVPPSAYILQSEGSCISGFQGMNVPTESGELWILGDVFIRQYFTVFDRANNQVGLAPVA

SMILES	IC50 [nM]
CCCCC(O)[C@@H](NC(=O)[C@@H](NC(=O)[C@@H](NC(=O)OC(C)(C)C)C(C)C)C(C)C)[C@@H](C)CC (stereo not given in full)	33000
CCCCCCCCC(O)[C@H](CCC)NC(=O)[C@@H](NC(=O)[C@@H](NC(=O)OC(C)(C)C)C(C)C)C(C)C (stereo not given in full)	1070
CCCCC(O)[C@H](CCC)NC(=O)[C@@H](NC(=O)[C@@H](NC(=O)OC(C)(C)C)C(C)C)C(C)C (stereo not given in full)	910
CCCCCCCCC(O)[C@@H](NC(=O)[C@@H](NC(=O)[C@@H](NC(=O)OC(C)(C)C)C(C)C)C(C)C)[C@@H](C)CC (stereo not given in full)	15000
CCCCCCC(O)[C@@H](NC(=O)[C@@H](NC(=O)[C@@H](NC(=O)OC(C)(C)C)C(C)C)C(C)C)[C@@H](C)CC (stereo not given in full)	27000
CCCCC(O)[C@H](CC(C)C)NC(=O)[C@@H](NC(=O)[C@@H](NC(=O)OC(C)(C)C)C(C)C)C(C)C (stereo not given in full)	1240
CCCCCCC(O)[C@H](CC(C)C)NC(=O)[C@@H](NC(=O)[C@@H](NC(=O)OC(C)(C)C)C(C)C)C(C)C (stereo not given in full)	830

Stronger by IC50, values ahead:

IC50 [nM]	SMILES
790	CCCCCCCCC(O)[C@H](CC(C)C)NC(=O)[C@@H](NC(=O)[C@@H](NC(=O)OC(C)(C)C)C(C)C)C(C)C (stereo not given in full)
700	CCCCCCC(O)[C@H](CCC)NC(=O)[C@@H](NC(=O)[C@@H](NC(=O)OC(C)(C)C)C(C)C)C(C)C (stereo not given in full)
59	CC(C)CC(=O)N[C@H](C(=O)N[C@H](C(=O)N[C@@H](CC(C)C)[C@@H](O)CC(=O)N[C@@H](C)C(=O)N[C@@H](CC(C)C)[C@@H](O)CC(=O)O)C(C)C)C(C)C [PEPSTATIN]
